# Source: PubChem BioAssay
# The list is not random: actives were taken first. Their share in the collection is about 3.8%.
# T cell HTS: T cell immune modulators affecting CD8 T cell-vesicle binding | 330,000 tested, 0.068% active | 2C CD8+ T cell-vesicle binding, flow cytometry; stronger effect = lower value | response (vesicle binding), % at 7 µM | AID 2052;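 active = response, share of CD8 T cells binding vesicles, and their 90th percentile fluorescence all below set limits, cut at about 80% in these data, passing the limit was not always enough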;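 also: values below 100% mean blocked vesicle binding to the CD8+ T cells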
#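 material = purified 2C TCR transgenic mouse naive CD8+ T cells | controls = Unloaded micro-vesicles (low), QL9 vesicles with 0.7% DMSO (high) | detection = cytometric PE anti-B7-1 and Alexa647 anti-CD8 signals after 1% paraformaldehyde fixation | incubation = binding step 1.5 h, 37 °C, antibody labelling 20 min, ice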
# Granule exo inh: lytic granule exocytosis inhibition | TALL-104 LAMP-1 surface exposure, flow cytometry; cells stimulated with thapsigargin and PMA | inhibition, % at 10 µM | 360,000 tested, 0.66% active;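 active = inhibition above about 55%, limit read from the data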
# V-ATPase pH: regulators of yeast V-ATPase proton transport; AID 504577; response, % at 10 µM; 350,000 tested, 0.37% active; S. cerevisiae, pHLuorin cytosolic pH fluorescence; in the data active = response mostly above about 7.3%, no sharp cut-off; inactive = mostly below about 5.4%; also: actives read high
# B2AR ag: agonists of human beta-2 adrenergic receptor inducing internalization; P07550; Am2.2-beta2AR cells, FAP receptor internalization, flow cytometry; response, % (concentration not given with the values); 340,000 tested, 0.43% active;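 active = response above a set limit, near 3 SD of response in nonfluorescent compounds, cut at about 42% in these data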
# Target sequence (P07550 whole entry, looked up): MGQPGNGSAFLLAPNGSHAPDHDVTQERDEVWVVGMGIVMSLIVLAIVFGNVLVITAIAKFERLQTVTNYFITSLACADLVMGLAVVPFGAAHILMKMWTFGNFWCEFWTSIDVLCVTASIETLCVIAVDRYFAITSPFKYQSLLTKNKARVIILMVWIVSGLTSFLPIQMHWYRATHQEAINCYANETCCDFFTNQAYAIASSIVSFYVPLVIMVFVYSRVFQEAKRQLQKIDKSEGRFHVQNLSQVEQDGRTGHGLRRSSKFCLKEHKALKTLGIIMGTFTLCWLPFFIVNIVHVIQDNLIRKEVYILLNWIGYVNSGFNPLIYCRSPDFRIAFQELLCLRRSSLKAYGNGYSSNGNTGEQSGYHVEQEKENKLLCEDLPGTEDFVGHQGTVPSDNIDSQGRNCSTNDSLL
# rCAG RNA binder: molecules binding r(CAG) RNA repeats; inhibition, % at 3 µM; 370,000 tested, 1.3% active; r(CAG) RNA repeat, TO-PRO-1 dye displacement fluorescence;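 active = inhibition above the plate cutoff, the mean of all test compounds on that plate plus 3 SD, cut at about 35% in these data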;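 also: 0% = DMSO alone and 100% = 100 µM mitoxantrone as full dye displacement; higher means more dye released from RNA so lower well fluorescence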
# MPTP block: blocks calcium-induced mitochondrial swelling. inhibition, % at 10 µM. isolated mouse mitochondria, Ca2+ swelling absorbance, 30 min. 360,000 tested, 1.4% active;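 active = inhibition of 50% or more, scaled per plate between neutral and stimulator controls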;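 also: 0% = DMSO wells given calcium and 100% = 1 mM EGTA wells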
# Active calls of the source: *; i = inactive; . = not tested or not shown.
SMILES,T cell HTS,Granule exo inh,V-ATPase pH,B2AR ag,rCAG RNA binder,MPTP block
COc1cc(/C=N/Nc2nc3ccccc3s2)cc([N+](=O)[O-])c1O,396.7,2.0,1.6,16.7,14.2,4.8
Oc1cccc(-c2sc3ccccc3c2-c2ccc(OCCN3CCCCC3)cc2)c1,.,58.7*,.,.,7.1,4.0
CCOC(=O)N[C@H](C(=O)N1CCC[C@H]1C(=O)NCCc1ccccc1Cl)C1CCCCC1,.,.,.,.,-0.5,.
Cc1oc2c(c1C(=O)N1CCC(C)CC1)C(=O)c1ccccc1C2=O,282.5,.,.,.,3.4,.
Cc1ccc(N(CC(=O)NC2CCCC2)C(=O)CCC(=O)Nc2nccs2)c(C)c1,i,-2.3,1.8,-0.7,0.5,-2.3
CN(C)S(=O)(=O)c1cccc(NC(=O)COC(=O)CCSc2ccc(Cl)cc2)c1,465.0,1.0,-3.7,8.0,3.9,1.3
CCOC(=O)CSc1nc(COc2ccccc2)nc2ccccc12,47.2*,-4.1,-3.0,8.2,-2.6,-1.3
O=C(NCc1ccco1)c1ccc(COCC(F)(F)C(F)F)cc1,195.5,1.4,5.7,-0.2,41.2*,3.0
Clc1ccc2nc(-c3ccco3)c(Cc3ccccc3)n2c1,.,45.6,.,.,20.8,-1.4
COc1ccc(CN2CN3Cc4ccc(C)cc4C3CS2(=O)=O)cc1 (stereo not drawn),.,.,.,.,6.2,.
CC(C)CN=Cc1c(O)c([N+](=O)[O-])cc2oc3c(c12)CCCC3,218.9,95.0*,2.4,-58.3,15.6,5.7
COc1ccc(C(=O)Nc2ccccc2C(=O)NCc2ccco2)cc1OC,276.1,-1.3,-1.4,1.8,-0.5,1.2
O=C(CSc1nnc(-c2ccccc2)n1Cc1ccco1)Nc1ccc(S(=O)(=O)N2CCCC2)cc1,136.0,3.1,5.7,-10.5,6.0,-2.6
CCN1Cc2c(/C=C/c3ccccc3)nc3ccc(OC)cc3c2N(c2cccc(Cl)c2)C1,144.5,64.8*,-1.2,16.8,9.6,-1.3
CC(C)=CC(=O)Nc1ccc(S(=O)(=O)Nc2onc(C)c2C)cc1,270.7,-3.1,-0.5,4.0,2.8,3.8
Oc1ccc(/C=N/Nc2ccc(Cl)nn2)c(O)c1O,130.3,3.2,0.1,91.5*,23.7,-0.1
CC1CN(c2sc(S(C)(=O)=O)nc2S(=O)(=O)c2ccc(Cl)cc2)CC(C)O1 (stereo not drawn),250.3,0.0,13.2*,2.5,-4.1,-0.1
O=C(COc1cccc(NC(=O)c2ccco2)c1)c1ccc(F)cc1,265.9,-1.6,18.7*,-10.6,0.4,1.4
O=C(c1cccc(OC2CCN(Cc3ccc(F)cc3)CC2)c1)N1CCCC1,.,-1.1,0.5,-6.8,-8.5,-1.8
Cc1cccc(OCCCC(=O)Nc2ccc(S(=O)(=O)Nc3onc(C)c3C)cc2)c1,512.2,0.7,-0.5,-1.6,48.3*,-6.0
COc1ccc(-c2csc(-n3ncc(-c4ccccn4)c3N)n2)cc1,426.5,2.2,9.3,2.6,1.5,1.1
O=c1c2ccccc2sn1-c1cc(S(=O)(=O)N2CCOCC2)ccc1N1CCOCC1,293.6,59.3*,0.5,1.3,0.8,24.5
CCN(C(=O)c1cc2c(=O)[nH]c3ccc(C)cc3c2s1)c1cccc(C)c1,0.0*,-0.4,-2.5,-3.0,4.0,0.2
COc1ccc(-c2cc(C(=O)Nc3ccc(S(=O)(=O)Nc4onc(C)c4C)cc3)c3ccccc3n2)cc1,189.1,2.3,-80.6,-2.1,74.5*,0.9
O=C(NCc1ccccc1)[C@@H]1CCCN1C(=O)[C@H]1CCCN1C(=O)c1ccc(F)c(C(F)(F)F)c1,.,.,.,.,0.7,.
COc1cc(/C=C(/C#N)C(=O)Nc2ccccc2)ccc1OCc1ccc(C(=O)O)cc1,279.7,-4.3,-1.4,5.0,39.6*,2.0
CC(O)[C@H]1CC[C@H]2[C@@H]3CC[C@H]4C[C@@H](O)CC[C@]4(C)[C@H]3/C(=N/O)C[C@]12C (stereo partly drawn),218.3,82.0*,0.1,2.8,-11.0,-1.2
